FGF22 binding: binders of recombinant human FGF22 by thermal shift. Q9HCT0. SYPRO orange fluorescence; percent of sucrose octasulfate shift, DMSO zero. activity (Tm shift, normalised), % at 9.99 µM. 340,000 tested, 1.5% active;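 active = mean Tm shift, scaled 0 neutral to 100 positive control, at about 1.3% or above, every replicate too, limit read from the data; inconclusive = no clear call, values can overlap the other calls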
Target sequence (Q9HCT0 whole entry, looked up): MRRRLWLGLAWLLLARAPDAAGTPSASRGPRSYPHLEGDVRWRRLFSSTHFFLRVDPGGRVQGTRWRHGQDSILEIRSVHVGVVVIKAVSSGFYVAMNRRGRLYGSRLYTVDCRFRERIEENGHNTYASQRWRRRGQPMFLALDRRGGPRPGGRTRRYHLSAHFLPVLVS
ARNT TACC3 PPI: disrupts binding between human ARNT and TACC3. Q9Y6A5. AlphaScreen His-ARNT PAS-B/GST-TACC3 binding, luminescence; TACC3 fragment carries E629A point mutation. inhibition, % at 9.99 µM. 390,000 tested, 0.66% active;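 active = mean inhibition of replicates at least 50% and at least half of replicates each reaching 50%; inconclusive = half or more replicates reach 50% but mean below 50%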
SIRT5 block: inhibitors of human sirtuin-5 desuccinylase | AID 652115 | 330,000 tested, 1.1% active | inhibition, % at 15 µM | Purified SirT5, succinyl-peptide AMC, trypsin-coupled fluorescence; in the data active = inhibition above about 15%; inconclusive = no clear call, values can overlap the other calls
Target sequence (Q9NXA8 whole entry, looked up): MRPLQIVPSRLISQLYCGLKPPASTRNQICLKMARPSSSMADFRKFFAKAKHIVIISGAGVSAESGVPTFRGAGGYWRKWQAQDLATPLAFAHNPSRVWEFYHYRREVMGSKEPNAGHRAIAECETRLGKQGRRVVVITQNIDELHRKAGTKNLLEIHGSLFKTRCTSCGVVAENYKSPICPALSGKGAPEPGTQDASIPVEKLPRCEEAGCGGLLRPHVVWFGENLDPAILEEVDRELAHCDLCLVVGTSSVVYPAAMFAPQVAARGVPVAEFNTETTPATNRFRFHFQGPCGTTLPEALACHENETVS
FN deposition inh: fibronectin deposition inhibition; AH1F fibroblasts, Alexa488-fibronectin deposition fluorescence, overnight; inhibition, % at 12.6 µM; 350,000 tested, 0.086% active;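 active = mean inhibition across replicates of 30% or more, regardless of how many single replicates reach that level; inconclusive = mean under 30% yet at least half of replicates reach 30%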
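Measured by – fluorescence 485/525 nm · System – AH1F fibroblast monolayer, labelled fibronectin deposition · Amount – 10000 cells per well · Buffer or medium – serum-reduced DMEM (2% serum) · Doses – single dose, pinned · Also added – fluorescent fibronectin at 24 nM final · Schedule – 1 h cell attachment, overnight exposure to compound and label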
Xi reactivation: reactivates the inactive X chromosome in mouse fibroblasts | activation, % at 7.58 µM | 360,000 tested, 0.055% active | XiGFP mouse fibroblasts, % GFP-positive cells imaging, 3 d; cells co-treated with 5-aza-dC sensitizer; scaled so ellipticine positive control = 100% | AID 743238;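 active = mean normalized replicate activation at least 10% and every replicate at or above 10%; inconclusive = only one of the two criteria met; inactive = mean below 10% and not all replicates reach 10%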
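System: 68-5-11 XiGFP fibroblast line; Timing: 3 days compound exposure; Compound dosing: one concentration, pinned; Benchmarks: positive control ellipticine, 6 µM final; Buffer or medium: DMEM containing 5-aza-dC.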
DENV2 CPE rescue: DENV2-induced cell death inhibition; DENV2-infected cells, cytopathic effect rescue, plate reader; CPE inhibition, % at 9.99 µM; 350,000 tested, 1.7% active; AID 651640; in the data active = CPE inhibition above about 20%, passing the limit was not always enough; inconclusive = no clear call, values can overlap the other calls; tested in BHK-21 cells
Large screens that a line does not name were inactive; ! = a repeat was not active. In the library only some 3.8% were active in any assay of this set; here they are far more common.

CC(=O)Oc1ccc2oc(=O)c3c(c2c1)CCCN3C(=O)CN1CCOCC1	FGF22 binding 43
O=C(Nc1ccccc1)OCCOc1ccc(Cl)cc1Cl	FGF22 binding 44 (no result: SIRT5 block)
Cc1ccc2nc(SCc3nc4c(cnn4-c4ccccc4)c(=O)[nH]3)[nH]c2c1	none (no result: FGF22 binding, SIRT5 block, FN deposition inh, Xi reactivation, DENV2 CPE rescue)
COc1ccc(NC(=O)N(C)C[C@@H]2Oc3ccc(NC(=O)c4ccncc4)cc3CC(=O)N([C@H](C)CO)C[C@@H]2C)cc1	DENV2 CPE rescue 44 (no result: FN deposition inh)
COc1ccc(NC(=O)N(C)C[C@@H]2Oc3ccc(NC(=O)NC(C)C)cc3C(=O)N([C@@H](C)CO)C[C@H]2C)cc1	none (no result: FN deposition inh)
C[C@@H]1CCCCO[C@H](CN(C)Cc2ccc(C(=O)Nc3ccccc3N)cc2)[C@@H](C)CN([C@H](C)CO)C(=O)c2cc(N(C)C)ccc2O1	none (no result: FGF22 binding, ARNT TACC3 PPI, SIRT5 block, FN deposition inh, DENV2 CPE rescue)
Cc1ccccc1-c1ccc2c(c1)O[C@@H](CN(C)C(=O)Nc1ccc(F)cc1)[C@@H](C)CN([C@@H](C)CO)S2(=O)=O	SIRT5 block 19 (no result: FN deposition inh)
CO[C@@H]1CN(C)C(=O)c2ccc(NC(C)=O)cc2OC[C@@H](C)N(C(=O)c2cnccn2)C[C@@H]1C	none (no result: FGF22 binding, ARNT TACC3 PPI, SIRT5 block, DENV2 CPE rescue)
CC(C)NC(=O)N(C)C[C@@H]1Oc2ccc(NC(=O)Cc3ccccc3)cc2C(=O)N([C@H](C)CO)C[C@H]1C	DENV2 CPE rescue 77.9 (no result: FN deposition inh)
C[C@H](CO)N1C[C@H](C)[C@@H](CN(C)Cc2ccccn2)Oc2ncc(C#C[C@@H](C)O)cc2C1=O	none (no result: FN deposition inh)
CC(C)NC(=O)Nc1ccc2c(c1)C(=O)N(C)[C@@H]1CC[C@H](CC(=O)NCC(F)(F)F)O[C@@H]1CO2	none (no result: SIRT5 block)
COc1ccc(Nc2nc3ccccc3nc2NS(=O)(=O)c2cccs2)cc1	none (no result: FGF22 binding, SIRT5 block, Xi reactivation, DENV2 CPE rescue)
CC12C(=O)N(c3nccs3)C(=O)C1(C)C1CCC2O1 (centres undefined)	FGF22 binding 43 (no result: ARNT TACC3 PPI, SIRT5 block)
Cc1ccc2[nH]c(C(=O)O)c(-c3ccccc3)c2c1	none (no result: FGF22 binding, SIRT5 block, FN deposition inh, Xi reactivation, DENV2 CPE rescue)
COc1ccc2c3c(n(C)c2c1)[C@H](CO)N(C(=O)Nc1ccc(F)cc1)CC31CN(S(=O)(=O)c2cn(C)cn2)C1	none (no result: FGF22 binding, ARNT TACC3 PPI, SIRT5 block, DENV2 CPE rescue)
COc1ccc(-n2c(SCC(N)=O)nc3sc4c(c3c2=O)CCC4)cc1	FGF22 binding 43
O=C(Nc1ccnn1C1CCN(C2CCC2)CC1)c1ccccc1Cl	none
O=c1c(O)c(-c2ccccc2)oc2cc(O)cc(O)c12	DENV2 CPE rescue inconclusive (no result: SIRT5 block, FN deposition inh, Xi reactivation)
C[C@@H]1CCCCO[C@H](CN(C)S(=O)(=O)c2ccc(Cl)cc2)[C@H](C)CN([C@@H](C)CO)C(=O)c2cc(N(C)C)ccc2O1	SIRT5 block 20.6 (no result: FN deposition inh)
CC(C)(CNCc1ccccc1)NS(=O)(=O)c1ccccc1	none
Cc1ccc(C2=NN3C(=O)c4ccccc4C3C2)cc1 (centres undefined)	none
O=C(N/N=C/c1cc(Cl)ccc1O)c1ccncc1	ARNT TACC3 PPI 69 (no result: DENV2 CPE rescue)
Cc1nc2nc[nH]n2c(=O)c1NS(=O)(=O)c1ccc(F)cc1	none
O=C(CCCl)Nc1nnc(SCC(=O)NC2CCCC2)s1	SIRT5 block 60 (no result: Xi reactivation)
COc1cc([N+](=O)[O-])cc(/C=N/NC(=O)c2ccc(NC(=O)c3ccc(C)cc3)cc2)c1O	none
CC(=O)Nc1ccc(S(=O)(=O)NNC(=O)C(=O)NNc2ccccn2)cc1	ARNT TACC3 PPI 75
CC1=Nc2ccccc2/C1=C/c1c(N)n2c(S(=O)(=O)C(C)C)nsc2nc1=O	none (no result: FGF22 binding, ARNT TACC3 PPI, SIRT5 block, DENV2 CPE rescue)
O=C(C[C@@H]1C=C[C@@H](NC(=O)C2CC2)[C@@H](CO)O1)NCCCN1CCOCC1	none (no result: ARNT TACC3 PPI, FN deposition inh)
O=C(NCCc1ccccc1)c1c(F)cccc1F	FGF22 binding 43
Cc1ccccc1S(=O)(=O)N1CC[C@@H]2[C@@H](CO)Nc3ccc(-c4cccc(C#N)c4)cc3[C@@H]21	DENV2 CPE rescue 65 (no result: SIRT5 block)
Cc1cccc(C)c1NC(=S)N(CCc1ccncc1)C(C)C	SIRT5 block 16
O=C(C[C@H]1C[C@H]2c3cc(NC(=O)Nc4ccccc4)ccc3O[C@H]2[C@@H](CO)O1)NCc1ccncc1	SIRT5 block 17.8
CCC(=O)/C=C1/Sc2ccc(OC)cc2N1CCO	FGF22 binding 43 (no result: ARNT TACC3 PPI)
Cc1ccc(S(=O)(=O)Nc2cccc3c2O[C@H](CN(C)S(C)(=O)=O)[C@H](C)CN([C@H](C)CO)C3=O)cc1	none (no result: FN deposition inh)
CN(C)CC#Cc1ccc([C@@H]2[C@@H](CO)N3CCCCN(C(=O)CN(C)C)C[C@H]23)cc1	SIRT5 block 24.8, DENV2 CPE rescue inconclusive (no result: FN deposition inh)
O=C(Nc1cc(F)ccc1F)N1CC(=O)N2[C@H](C1)[C@@H](c1ccc(C#CC3CCCCC3)cc1)[C@@H]2CO	SIRT5 block 20 (no result: ARNT TACC3 PPI, FN deposition inh)
O=C(O)CC1=C(Nc2ccccc2)C(=O)N(c2ccccc2)C1c1ccc(Br)cc1 (centres undefined)	FGF22 binding 43, SIRT5 block 17
C[C@H]1CN([C@@H](C)CO)C(=O)c2cc(-c3ccc(F)cc3)cnc2O[C@@H]1CN(C)C(=O)c1ccc(F)cc1	none
NC(=O)CCn1c(C(=O)c2cc(Cl)c(N)c(Cl)c2)c2ccccc2[n+]1[O-]	none
COc1ccccc1S(=O)(=O)N(C)C[C@H]1Oc2cc(C#CCC(C)C)ccc2S(=O)(=O)N([C@@H](C)CO)C[C@@H]1C	DENV2 CPE rescue 103 (no result: FN deposition inh)
O=C(C1=C[C@H](c2ccc3c(c2)OCO3)C[C@H](OCc2ccc(CO)cc2)O1)N1CCN(Cc2ccc3c(c2)OCO3)CC1	DENV2 CPE rescue 58.5!
CCC(=O)N1CC2(CN(Cc3ccc(F)cc3)C2)c2c(n(C)c3cc(OC)ccc23)[C@@H]1CO	DENV2 CPE rescue 21 (no result: ARNT TACC3 PPI)
O=c1c2[nH]c3ccccc3c2ncn1C1CCCCC1	none (no result: FGF22 binding, SIRT5 block, Xi reactivation, DENV2 CPE rescue)
CCN(CC)C(=O)COc1c(-c2ccco2)oc2ccccc2c1=O	none
COc1ccccc1-c1cnc2c(c1)C(=O)N([C@@H](C)CO)C[C@H](C)[C@H](CN(C)Cc1ccc(C(=O)O)cc1)O2	none
C/C=C/c1ccc(C2[C@H]3CNC[C@@H]2N3Cc2nccs2)cc1 (some centres undefined)	DENV2 CPE rescue 39.1! (no result: FGF22 binding, ARNT TACC3 PPI)
C[n+]1c2cc(N)ccc2cc2ccc(N)cc21	ARNT TACC3 PPI 28!, Xi reactivation 53
CS(=O)(=O)N1CC2(C1)[C@H](c1ccccc1)[C@H](CO)N2Cc1ccccc1	none (no result: ARNT TACC3 PPI)
COc1cccc(S(=O)(=O)N[C@@H]2CC[C@@H](CCn3cc(-c4ccccn4)nn3)O[C@H]2CO)c1	DENV2 CPE rescue inconclusive (no result: ARNT TACC3 PPI, FN deposition inh)
COc1cc(C)c(C(=O)Oc2cc(C)c(C(=O)O)c(O)c2C)c(O)c1C	FGF22 binding 1.6 (no result: FN deposition inh, Xi reactivation)
COc1ccccc1OCC(=O)Nn1c(=S)[nH]c2ncccc2c1=O	none
CC(=O)N1C(=O)N(C(C)=O)C2C1N(C)C(=O)N2C(C)=O (centres undefined)	FGF22 binding 43
